Consider twelve compounds from ChEMBL document CHEMBL3286129, “Optimization of peptidomimetic boronates bearing a P3 bicyclic scaffold as proteasome inhibitors” (Eur J Med Chem, 2014).

Assay [1] addresses Proteasome Macropain subunit (Homo sapiens) (UniProt P49721). Put plainly: Inhibition of trypsin-like activity of 20S proteasome in human erythrocytes using Boc-Leu-Arg-Arg-AMC as substrate by fluorescence assay. The assay is classed as cell-based. The method in brief:
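Human 20S proteasome 0.0025 mg/mL at 30 °C in 50 mM Tris pH 7.4, 50 mM NaCl, 0.5 mM EDTA, 0.03% SDS, 7.5% DMSO. Varied inhibitor concentrations; AMC release monitored continuously for 10 min, ex 380/em 460 nm. Ki derived from progress-curve IC50 fit.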

For another assay, the target named is Chymotrypsinogen A (Bos taurus, UniProt P00766). Put plainly: Inhibition of bovine pancreatic alpha-chymotrypsin using Suc-Leu-Leu-Val-Tyr-AMC as substrate by fluorescence assay. Put shortly: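 Enzyme incubated at 20 °C in 50 mM Tris pH 8.0, 100 mM NaCl, 5 mM EDTA, 7.5% DMSO with varied inhibitor concentrations. Substrate hydrolysis followed for 10 min. Ki from progress curves; mean of three determinations.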

Assay [2] can be described thus: Cytotoxicity against human leukemia cells assessed as cell growth at 10 uM relative to control. The assay is classed as functional. Conditions: read-out: Activity. The method in brief:
(§1)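 Single-concentration screen against a panel of human cancer cell lines. Each value is the mean percent growth across the cell lines of that tumour subpanel.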

Assay [3] can be described thus: Cytotoxicity against human NSCLC cells assessed as cell growth at 10 uM relative to control. The assay is classed as functional. Conditions: read-out: Activity. Put shortly:
as §1

A short description of assay [4]: Cytotoxicity against human colon cancer cells assessed as cell growth at 10 uM relative to control. Conditions: Cancer cell lines, read-out: Activity. The assay is classed as functional. Put shortly: as §1
Assay [5] can be described thus: Cytotoxicity against human CNSC cells assessed as cell growth at 10 uM relative to control. Type of assay: functional. Conditions: read-out: Activity. The method in brief: as §1
Assay [6] is described as follows: Cytotoxicity against human melanoma cells assessed as cell growth at 10 uM relative to control. The following applies: read-out: Activity. Type of assay: functional. The method in brief:
as §1

A short description of assay [7]: Cytotoxicity against human ovarian cancer cells assessed as cell growth at 10 uM relative to control. Type of assay: functional. The following applies: Cancer cell lines, read-out: Activity. The method in brief:
as §1

A short description of assay [8]: Cytotoxicity against human renal cancer cells assessed as cell growth at 10 uM relative to control. Type of assay: functional. The following applies: Cancer cell lines, read-out: Activity. The method in brief:
as §1

A short description of assay [9]: Cytotoxicity against human prostate cancer cells assessed as cell growth at 10 uM relative to control. Type of assay: functional. Conditions: Cancer cell lines, read-out: Activity. The method in brief: as §1
A short description of assay [10]: Cytotoxicity against human breast cancer cells assessed as cell growth at 10 uM relative to control. The assay is classed as functional. The following applies: Cancer cell lines, read-out: Activity. The method in brief: as §1
The target in assay [11] is T1, Proteasome Macropain subunit MB1 (Homo sapiens) (UniProt P28074).
T1 sequence (whole entry): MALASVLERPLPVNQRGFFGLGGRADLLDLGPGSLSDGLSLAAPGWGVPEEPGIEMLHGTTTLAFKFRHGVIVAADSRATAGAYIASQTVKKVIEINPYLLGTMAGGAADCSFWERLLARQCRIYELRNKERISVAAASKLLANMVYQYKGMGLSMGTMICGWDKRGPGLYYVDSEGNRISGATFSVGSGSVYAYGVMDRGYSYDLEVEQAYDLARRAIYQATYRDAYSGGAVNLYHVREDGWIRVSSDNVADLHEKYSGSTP
Put plainly: Inhibition of chymotrypsin-like activity of 20S proteasome in human erythrocytes using Suc-Leu-Leu-Val-Tyr-AMC as substrate at 20 uM by fluorescence assay relative to control. The method in brief: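 Single inhibitor concentration, equivalent DMSO as negative control. AMC fluorescence read at ex 380/em 460 nm; percent inhibition of ChT-L activity.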

The target of assay [12] is T2, Proteasome Macropain subunit MB1 (Homo sapiens, UniProt P28074).
T2 sequence (P28074 whole entry): T1 sequence (whole entry)
Put plainly: Inhibition of chymotrypsin-like activity of 20S proteasome in human erythrocytes using Suc-Leu-Leu-Val-Tyr-AMC as substrate by fluorescence assay.

A further assay has as its target T3, Proteasome component C5 (Homo sapiens, UniProt P20618).
T3 sequence (P20618 whole entry): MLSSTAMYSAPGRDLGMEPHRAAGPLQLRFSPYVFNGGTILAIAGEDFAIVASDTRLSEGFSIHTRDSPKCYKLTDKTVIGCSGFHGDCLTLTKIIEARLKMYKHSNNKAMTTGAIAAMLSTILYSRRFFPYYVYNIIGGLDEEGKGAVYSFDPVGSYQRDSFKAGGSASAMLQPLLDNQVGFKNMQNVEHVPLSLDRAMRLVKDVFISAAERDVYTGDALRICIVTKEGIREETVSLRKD
Put plainly: Inhibition of PGPH-like activity of 20S proteasome in human erythrocytes using Z-Leu-Leu-Glu-AMC as substrate by fluorescence assay. Put shortly: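 Human 20S proteasome 0.004 mg/mL, 30 °C, 50 mM Tris pH 7.5 with 25 mM KCl, 10 mM NaCl, 1 mM MgCl2, 0.03% SDS, 5% DMSO. Ki from 4-parameter IC50 fit of progress curves, corrected to zero substrate via Km. Mean of three.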

Assay [13] addresses Proteasome component C5 (Homo sapiens) (UniProt P20618). Put plainly: Inhibition of PGPH-like activity of 20S proteasome in human erythrocytes using Z-Leu-Leu-Glu-AMC as substrate at 20 uM by fluorescence assay relative to control. The method in brief: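 Single-concentration screen of PGPH activity. Human 20S proteasome (0.004 mg/mL) at 30 °C in 50 mM Tris pH 7.5 with 25 mM KCl, 10 mM NaCl, 1 mM MgCl2, 0.03% SDS, 5% DMSO; equivalent DMSO as control. AMC fluorescence at ex 380/em 460 nm.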

The source made the active and inactive calls. No cut-off for these calls is given here.

Chain of Proteasome Macropain subunit (Homo sapiens) (P49721 whole entry): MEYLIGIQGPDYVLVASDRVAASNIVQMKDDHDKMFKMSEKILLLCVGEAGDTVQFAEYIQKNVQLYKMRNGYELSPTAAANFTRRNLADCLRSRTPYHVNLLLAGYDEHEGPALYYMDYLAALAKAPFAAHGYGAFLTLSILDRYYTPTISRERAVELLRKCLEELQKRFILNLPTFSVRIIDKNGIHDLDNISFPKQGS

By inhibition is commonly meant how much of the control response was suppressed. Usually Ki stands for the equilibrium dissociation constant of an inhibitor or competing ligand from its target. Turning to `CC(C)C[C@H](NC(=O)Cn1cc(Br)c2ncccc2c1=O)B(O)O`, the inhibition entry in assay [1] is “inactive”. Also, the Ki entry at Chymotrypsinogen A is given as “Not Active”.

`CC(C)CCNC(=O)Cn1ccc2ccccc2c1=O`: in [1], the inhibition entry was “inactive”. Also, the growth at 10 µM in assay [2] came out at 99.5%; in assay [3], 97.2%; in assay [4], 100%; in assay [5], 102%; in assay [6], 104%; in assay [7] it was 104%. In addition, the figures for the growth at 10 µM in assay [8], in [9] and in assay [10] were 97.4%, 101% and 103%, respectively.

For `CC(C)C[C@H](NC(=O)CCn1cc(Br)c2ncccc2c1=O)B(O)O`, in assay [11], the inhibition is over 40%. The Ki result (in assay [12]; on Proteasome component C5; on Chymotrypsinogen A) was “Not Active” each time. In addition, the inhibition entry in assay [1] was “inactive”.

Turning to `CC(C)CCNC(=O)CCn1cc(Br)c2ncccc2c1=O`, in assay [13], the inhibition came out at 44%. In addition, the Ki is 80 nM in [12] (read-out: Ki) and “Not Active” at Chymotrypsinogen A. The inhibition result in assay [1] is “inactive”.

In the case of `CC(C)C[C@H](NC(=O)Cn1ccc2ncccc2c1=O)B(O)O`, the inhibition entry in [1] was “inactive”. The Ki entry at Chymotrypsinogen A was “Not Active”.

For the compound `CC(C)C[C@H](NC(=O)Cn1ccc2ccccc2c1=O)B(O)O`, the inhibition in assay [11] is over 40%. For the same compound, the Ki amounted to 490 nM in assay [12] (read-out: Ki) and 9110 nM at Chymotrypsinogen A (read-out: Ki). Besides, in assay [1], the inhibition entry is “inactive”. In addition, the growth at 10 µM in assay [2] is 23.1%; in [3] it was 75.6%; in assay [4], 57.9%; in assay [5] it was 71%; in assay [6], 43.5%; in [7], 86.7%. Besides, the figures for the growth at 10 µM in assay [8], in assay [9] and in assay [10] were 39.8%, 80.2% and 51.3%, respectively.

With `CC(C)CCNC(=O)CCn1ccc2ccc(Br)cc2c1=O`, the inhibition entry in assay [1] is “inactive”. The growth at 10 µM stood at 83.4% in assay [2]; 97.7% in assay [3]; 104% in assay [4]; 97.2% in assay [5]; 94% in [6]; 104% in assay [7]. Further, the growth at 10 µM in assay [8] was determined as 86.1%; in assay [9], 103%; in assay [10] it was 94.5%.

Regarding `COc1cc2ccn(CCC(=O)NCCC(C)C)c(=O)c2cc1OC`, in [1], the inhibition result is “inactive”. Also, the growth at 10 µM stood at 108% in assay [2]; 99.2% in assay [3]; 106% in assay [4]; 98% in assay [5]; 106% in assay [6]; 103% in assay [7]. For the same compound, the growth at 10 µM worked out at 95.3% in assay [8], 103% in [9] and 103% in [10].

For `COc1cc2ccn(CCC(=O)N[C@@H](CC(C)C)B(O)O)c(=O)c2cc1OC`, in [11], the inhibition is over 40%. The values for the Ki (in assay [12] (read-out: Ki); at Chymotrypsinogen A) were 85 nM and “Not Active”, respectively. For the same compound, the inhibition result in assay [1] is “inactive”. The growth at 10 µM in assay [2] came out at 59%; in assay [3], 90.3%; in [4] it was 90.8%; in assay [5], 78.3%; in assay [6], 63.7%; in assay [7], 92.6%. In addition, the growth at 10 µM in assay [8] was determined as 89%; in assay [9], 98.8%; in assay [10] it was 56.9%.

With `COc1cc2ccn(CC(=O)N[C@@H](CC(C)C)B(O)O)c(=O)c2cc1OC`, in assay [11], the inhibition was over 40%. The Ki result (in [12]; on Proteasome component C5; on Chymotrypsinogen A) was “Not Active” each time. In addition, the inhibition entry in [1] is “inactive”. Also, the growth at 10 µM in assay [2] was found to be 98.8%; in assay [3], 102%; in assay [4], 104%; in assay [5] it was 99.6%; in [6], 104%; in assay [7], 103%. Besides, the growth at 10 µM in assay [8] was 98.5%; in [9] it was 100%; in assay [10], 99%.

Consider `CC(C)CCNC(=O)Cn1ccc2ccc(Br)cc2c1=O`, for which the values for the Ki (in [12] (read-out: Ki); at Proteasome component C5; on Chymotrypsinogen A) were 2340 nM, “Not Active” and “Not Active”, respectively. Besides, the inhibition result in [1] was “inactive”.

`CC(C)CCNC(=O)CCn1ccc2ncccc2c1=O`: the Ki was 4570 nM in [12] (read-out: Ki) and “Not Active” on Proteasome component C5. Besides, the inhibition result in [1] is “inactive”.
